# Assay results as given in ChEMBL document CHEMBL1765022, “Synthesis and biological evaluation of tetracyclic thienopyridones as antibacterial and antitumor agents” (Bioorg Med Chem, 2011).
# System: Haemophilus influenzae
# Assay: Antimicrobial activity against Haemophilus influenzae ATCC 19418 by broth dilution method
# Type: functional
# Conditions: not given
# In short: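 H. influenzae was grown in Haemophilus Test Medium using twofold serial broth dilution. […] Drug-free, DMSO-only and organism-free control tubes were included. Triplicates, with at least three independent experiments.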
row,Structure (SMILES),MIC [µg/mL]
1,O=C(O)c1cn(C2CC2)c2sc3c4ccc(F)cc4[nH]c3c2c1=O,0.15
2,O=C(O)c1cn(C2CC2)c2cc(N3CCNCC3)c(F)cc2c1=O [CIPROFLOXACIN],0.15
3,Cc1ccc2c(c1)[nH]c1c2sc2c1c(=O)c(C(=O)O)cn2C1CC1,1.5

# System: Staphylococcus aureus
# Assay: Antimicrobial activity against quinilone-pencillin-resistant Staphylococcus aureus isolate SAR 4790 by broth dilution method
# Type: functional
# Conditions: not given
# In short: (§1)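 Twofold serial broth dilution in Mueller Hinton Broth. […] Drug-free tubes, DMSO-only tubes and organism-free tubes served as growth, solvent and sterility controls. Three replicates per organism, at least three independent experiments.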
row,Structure (SMILES),MIC [µg/mL]
1,O=C(O)c1cn(C2CC2)c2sc3c4ccc(F)cc4[nH]c3c2c1=O,> 100
2,O=C(O)c1cn(C2CC2)c2cc(N3CCNCC3)c(F)cc2c1=O [CIPROFLOXACIN],> 100
3,Cc1ccc2c(c1)[nH]c1c2sc2c1c(=O)c(C(=O)O)cn2C1CC1,> 100

# System: Escherichia coli
# Assay: Antimicrobial activity against quinilone-pencillin-resistant Escherichia coli clinical isolate by broth dilution method
# Type: functional
# Conditions: not given
row,Structure (SMILES),MIC [µg/mL]
1,O=C(O)c1cn(C2CC2)c2sc3c4ccc(F)cc4[nH]c3c2c1=O,> 100

# System: not listed separately
# Assay: Antimicrobial activity against Bacillus thuringiensis var.kurstaki BGSC 4D1 by broth dilution method
# Type: functional, Bacillus thuringiensis serovar kurstaki
# Conditions: not given
# In short: (§2)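 Twofold serial broth dilution in Mueller Hinton Broth. […] Growth (drug-free), DMSO solvent and organism-free sterility tubes were included. Three replicates per organism, at least three independent experiments.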
row,Structure (SMILES),MIC [µg/mL]
1,O=C(O)c1cn(C2CC2)c2sc3c4ccc(F)cc4[nH]c3c2c1=O,0.003
2,O=C(O)c1cn(C2CC2)c2cc(N3CCNCC3)c(F)cc2c1=O [CIPROFLOXACIN],0.03
3,Cc1ccc2c(c1)[nH]c1c2sc2c1c(=O)c(C(=O)O)cn2C1CC1,0.15

# System: Acinetobacter baumannii
# Assay: Antimicrobial activity against quinilone-pencillin-resistant Acinetobacter baumannii clinical isolate by broth dilution method
# Type: functional
# Conditions: not given
row,Structure (SMILES),MIC [µg/mL]
1,O=C(O)c1cn(C2CC2)c2sc3c4ccc(F)cc4[nH]c3c2c1=O,> 100
2,Cc1ccc2c(c1)[nH]c1c2sc2c1c(=O)c(C(=O)O)cn2C1CC1,> 100

# System: Bacillus subtilis
# Assay: Antimicrobial activity against Bacillus subtilis ATCC 6633 by broth dilution method
# Type: functional
# Conditions: not given
# In short: as §2
row,Structure (SMILES),MIC [ng/mL]
1,O=C(O)c1cn(C2CC2)c2sc3c4ccc(F)cc4[nH]c3c2c1=O,0.015
2,O=C(O)c1cn(C2CC2)c2cc(N3CCNCC3)c(F)cc2c1=O [CIPROFLOXACIN],30
3,Cc1ccc2c(c1)[nH]c1c2sc2c1c(=O)c(C(=O)O)cn2C1CC1,0.3

# System: Staphylococcus epidermidis
# Assay: Antimicrobial activity against Staphylococcus epidermidis ATCC 12228 by broth dilution method
# Type: functional
# Conditions: not given
# In short: as §2
row,Structure (SMILES),MIC [µg/mL]
1,O=C(O)c1cn(C2CC2)c2sc3c4ccc(F)cc4[nH]c3c2c1=O,0.03
2,O=C(O)c1cn(C2CC2)c2cc(N3CCNCC3)c(F)cc2c1=O [CIPROFLOXACIN],0.07
3,Cc1ccc2c(c1)[nH]c1c2sc2c1c(=O)c(C(=O)O)cn2C1CC1,0.3

# System: Pseudomonas aeruginosa
# Assay: Antimicrobial activity against Pseudomonas aeruginosa ATCC 9027 by broth dilution method
# Type: functional
# Conditions: not given
# In short: as §2
row,Structure (SMILES),MIC [µg/mL]
1,O=C(O)c1cn(C2CC2)c2sc3c4ccc(F)cc4[nH]c3c2c1=O,> 100
2,O=C(O)c1cn(C2CC2)c2cc(N3CCNCC3)c(F)cc2c1=O [CIPROFLOXACIN],0.07
3,Cc1ccc2c(c1)[nH]c1c2sc2c1c(=O)c(C(=O)O)cn2C1CC1,> 100

# System: Staphylococcus aureus
# Assay: Antimicrobial activity against Staphylococcus aureus ATCC 6538 by broth dilution method
# Type: functional
# Conditions: not given
# In short: as §2
row,Structure (SMILES),MIC [µg/mL]
1,O=C(O)c1cn(C2CC2)c2sc3c4ccc(F)cc4[nH]c3c2c1=O,0.003
2,O=C(O)c1cn(C2CC2)c2cc(N3CCNCC3)c(F)cc2c1=O [CIPROFLOXACIN],0.3
3,Cc1ccc2c(c1)[nH]c1c2sc2c1c(=O)c(C(=O)O)cn2C1CC1,0.07

# System: A549
# Assay: Antitumor activity against human A549 cells after 72 hrs by MTT assay
# Type: functional, cell-based
# Conditions: A549, 72 h
# In short: (§3)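 Cells were kept at 37 °C in 5% CO₂, in medium with 2 mM glutamine and 10% FBS; HuDe fibroblasts were grown in DMEM. Compounds were freshly dissolved in DMSO (final ≤0.1% v/v; controls received equal solvent) and applied at 0.1–20 µM for 72 h. Viability was read by MTT. IC₅₀ was extrapolated from Hill-fitted dose–response curves, from at least three independent experiments.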
row,Structure (SMILES),IC50 [µM]
1,O=C(O)c1cn(C2CC2)c2sc3c4ccc(F)cc4[nH]c3c2c1=O,2.7
2,Cc1ccc2c(c1)[nH]c1c2sc2c1c(=O)c(C(=O)O)cn2C1CC1,6.9

# System: Aspergillus niger
# Assay: Antimicrobial activity against Aspergillus niger ATCC 6275 by broth dilution method
# Type: functional
# Conditions: not given
# In short: (§4)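 Fungi were tested by twofold serial broth dilution in Sabouraud Dextrose Broth. Inoculum was 1x10³ CFU/mL, with 48 h at 30 °C before MIC determination. Growth, DMSO solvent and sterility controls were included. Three replicates per organism, at least three independent experiments.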
row,Structure (SMILES),MIC [µg/mL]
1,O=C(O)c1cn(C2CC2)c2sc3c4ccc(F)cc4[nH]c3c2c1=O,> 100
2,O=C(O)c1cn(C2CC2)c2cc(N3CCNCC3)c(F)cc2c1=O [CIPROFLOXACIN],> 100
3,Cc1ccc2c(c1)[nH]c1c2sc2c1c(=O)c(C(=O)O)cn2C1CC1,> 100

# System: Acinetobacter baumannii
# Assay: Antimicrobial activity against Acinetobacter baumannii ATCC 19606 by broth dilution method
# Type: functional
# Conditions: not given
# In short: as §2
row,Structure (SMILES),MIC [µg/mL]
1,O=C(O)c1cn(C2CC2)c2sc3c4ccc(F)cc4[nH]c3c2c1=O,0.15
2,O=C(O)c1cn(C2CC2)c2cc(N3CCNCC3)c(F)cc2c1=O [CIPROFLOXACIN],0.7
3,Cc1ccc2c(c1)[nH]c1c2sc2c1c(=O)c(C(=O)O)cn2C1CC1,0.7

# System: Bacillus cereus
# Assay: Antimicrobial activity against Bacillus cereus ATCC 11778 by broth dilution method
# Type: functional
# Conditions: not given
# In short: as §2
row,Structure (SMILES),MIC [µg/mL]
1,O=C(O)c1cn(C2CC2)c2sc3c4ccc(F)cc4[nH]c3c2c1=O,0.007
2,O=C(O)c1cn(C2CC2)c2cc(N3CCNCC3)c(F)cc2c1=O [CIPROFLOXACIN],0.3
3,Cc1ccc2c(c1)[nH]c1c2sc2c1c(=O)c(C(=O)O)cn2C1CC1,0.3

# System: NHDF
# Assay: Antitumor activity against human NHDF cells after 72 hrs by MTT assay
# Type: functional, cell-based
# Conditions: not given
# In short: as §3
row,Structure (SMILES),IC50 [µM]
1,O=C(O)c1cn(C2CC2)c2sc3c4ccc(F)cc4[nH]c3c2c1=O,> 10
2,Cc1ccc2c(c1)[nH]c1c2sc2c1c(=O)c(C(=O)O)cn2C1CC1,> 10

# System: Saccharomyces cerevisiae
# Assay: Antimicrobial activity against Saccharomyces cerevisiae ATCC 9763 by broth dilution method
# Type: functional
# Conditions: not given
# In short: as §4
row,Structure (SMILES),MIC [µg/mL]
1,O=C(O)c1cn(C2CC2)c2sc3c4ccc(F)cc4[nH]c3c2c1=O,12
2,O=C(O)c1cn(C2CC2)c2cc(N3CCNCC3)c(F)cc2c1=O [CIPROFLOXACIN],> 100
3,Cc1ccc2c(c1)[nH]c1c2sc2c1c(=O)c(C(=O)O)cn2C1CC1,> 100

# System: not listed separately
# Assay: Inhibition of Escherichia coli DNA gyrase assessed as reduction of DNA supercoiling activity using pBR322 DNA substrate after 30 mins by electrophoresis
# Conditions: not given
row,Structure (SMILES),IC50 [µg/mL]
1,O=C(O)c1cn(C2CC2)c2cc(N3CCNCC3)c(F)cc2c1=O [CIPROFLOXACIN],0.34

# System: Candida tropicalis
# Assay: Antimicrobial activity against Candida tropicalis ATCC 1369 by broth dilution method
# Type: functional
# Conditions: not given
# In short: as §4
row,Structure (SMILES),MIC [µg/mL]
1,O=C(O)c1cn(C2CC2)c2sc3c4ccc(F)cc4[nH]c3c2c1=O,> 100
2,O=C(O)c1cn(C2CC2)c2cc(N3CCNCC3)c(F)cc2c1=O [CIPROFLOXACIN],> 100
3,Cc1ccc2c(c1)[nH]c1c2sc2c1c(=O)c(C(=O)O)cn2C1CC1,> 100

# System: Staphylococcus epidermidis
# Assay: Antimicrobial activity against quinilone-pencillin-resistant Staphylococcus epidermidis clinical isolate by broth dilution method
# Type: functional
# Conditions: not given
row,Structure (SMILES),MIC [µg/mL]
1,O=C(O)c1cn(C2CC2)c2sc3c4ccc(F)cc4[nH]c3c2c1=O,1.5
2,Cc1ccc2c(c1)[nH]c1c2sc2c1c(=O)c(C(=O)O)cn2C1CC1,25

# System: MCF7
# Assay: Antitumor activity against human MCF7 cells after 72 hrs by MTT assay
# Type: functional, cell-based
# Conditions: MCF7, 72 h
# In short: as §3
row,Structure (SMILES),IC50 [nM]
1,O=C(O)c1cn(C2CC2)c2sc3c4ccc(F)cc4[nH]c3c2c1=O,1900
2,Cc1ccc2c(c1)[nH]c1c2sc2c1c(=O)c(C(=O)O)cn2C1CC1,2800

# System: Escherichia coli
# Assay: Antimicrobial activity against Escherichia coli ATCC 8739 by broth dilution method
# Type: functional
# Conditions: not given
# In short: as §2
row,Structure (SMILES),MIC [µg/mL]
1,O=C(O)c1cn(C2CC2)c2sc3c4ccc(F)cc4[nH]c3c2c1=O,50
2,Cc1ccc2c(c1)[nH]c1c2sc2c1c(=O)c(C(=O)O)cn2C1CC1,> 100

# System: not listed separately
# Assay: Inhibition of Escherichia coli topoisomerase 4 assessed as decatenation of kDNA after 30 mins by electrophoresis
# Conditions: not given
# In short: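 E. coli topoisomerase IV decatenation of kinetoplast DNA was run in 40 mM HEPES-KOH pH 7.6 with 100 mM potassium glutamate, at varying compound amounts. Products were separated by agarose electrophoresis and quantified by gel documentation. IC₅₀ (µg/mL) is the concentration halving decatenation relative to drug-free enzyme control.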
row,Structure (SMILES),IC50 [µg/mL]
1,O=C(O)c1cn(C2CC2)c2cc(N3CCNCC3)c(F)cc2c1=O [CIPROFLOXACIN],4.6

# System: Priestia megaterium
# Assay: Antimicrobial activity against Bacillus megaterium ATCC 19213 by broth dilution method
# Type: functional
# Conditions: not given
# In short: as §2
row,Structure (SMILES),MIC [ng/mL]
1,O=C(O)c1cn(C2CC2)c2sc3c4ccc(F)cc4[nH]c3c2c1=O,0.015
2,O=C(O)c1cn(C2CC2)c2cc(N3CCNCC3)c(F)cc2c1=O [CIPROFLOXACIN],7
3,Cc1ccc2c(c1)[nH]c1c2sc2c1c(=O)c(C(=O)O)cn2C1CC1,7

# System: Staphylococcus aureus
# Assay: Antimicrobial activity against quinilone-pencillin-resistant Staphylococcus aureus isolate SAR 72 by broth dilution method
# Type: functional
# Conditions: not given
# In short: as §1
row,Structure (SMILES),MIC [µg/mL]
1,O=C(O)c1cn(C2CC2)c2sc3c4ccc(F)cc4[nH]c3c2c1=O,0.7
2,O=C(O)c1cn(C2CC2)c2cc(N3CCNCC3)c(F)cc2c1=O [CIPROFLOXACIN],100
3,Cc1ccc2c(c1)[nH]c1c2sc2c1c(=O)c(C(=O)O)cn2C1CC1,12
